# Measurements reported in ChEMBL document CHEMBL5724801, “EUbOPEN Chemogenomics Library - Multiplex” (2024).
# Values joined by “and” are separate entries in the source; they are usually repeats but may differ in a detail not shown here. Equal values may be shown once.
# Tested on: HEK-293T
# Assay: Multiplex assay against HEK293T
# Format: toxicity, cell-based
# Conditions: human
# Procedure, shortened: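 Cells stained live at seeding with Hoechst33342, BioTracker Green Microtubule Cytoskeleton Dye, MitoTracker Red and Annexin V Alexa Fluor 680 were imaged on a CQ1 microscope at 37°C and 5% CO2 after compound addition. Their classification by CellPathfinder machine-learning gating ran from Hoechst high-intensity objects versus normal cells, to healthy, pyknosed or fragmented nuclei among normal cells, to mitotic or apoptotic among pyknosed cells. Tubulin, mitochondrial-mass and membrane-permeability phenotypes are per cents of healthy-nucleus cells.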
# [1] = 12 h, 1 µM, compound concentration 1 uM
# [2] = 12 h, 10 µM, compound concentration 10 uM
# [3] = 24 h, 1 µM, compound concentration 1 uM
# [4] = 24 h, 10 µM, compound concentration 10 uM
# [5] = 48 h, 1 µM, compound concentration 1 uM
# [6] = 48 h, 10 µM, compound concentration 10 uM
compound,measurement,setting,value
C[C@H](NC(=O)CNC(=O)c1cccc(Cl)c1)c1ccccc1,Population Apoptotic (%),[1],33% and 48%
same,Population Fragmented Nuclei (%),[1],5% and 6%
same,Population Healthy Nuclei (%),[1],79% and 84%
same,Population Hoechst High Intensity Objects (%),[1],8% and 4%
same,Population Membrane Permeable-Phenotype (%),[1],0%
same,Population Mitochondria Different-Phenotype (%),[1],39% and 52%
same,Population Mitotic Cells (%),[1],66% and 51%
same,Population Normal (%),[1],91% and 95%
same,Population Pyknosed Nuclei (%),[1],15% and 9%
same,Population Tubulin-Different-Phenotype (%),[1],29% and 17%
same,Total Cell Count,[1],449 and 384
same,Population Apoptotic (%),[2],41% and 58%
same,Population Fragmented Nuclei (%),[2],6% and 7%
same,Population Healthy Nuclei (%),[2],76% and 77%
same,Population Hoechst High Intensity Objects (%),[2],7% and 13%
same,Population Membrane Permeable-Phenotype (%),[2],0%
same,Population Mitochondria Different-Phenotype (%),[2],54% and 61%
same,Population Mitotic Cells (%),[2],58% and 41%
same,Population Normal (%),[2],92% and 86%
same,Population Pyknosed Nuclei (%),[2],17% and 15%
same,Population Tubulin-Different-Phenotype (%),[2],39% and 33%
same,Total Cell Count,[2],362 and 272
same,Population Apoptotic (%),[3],23% and 45%
same,Population Fragmented Nuclei (%),[3],9% and 7%
same,Population Healthy Nuclei (%),[3],80% and 84%
same,Population Hoechst High Intensity Objects (%),[3],4% and 2%
same,Population Membrane Permeable-Phenotype (%),[3],1% and 0%
same,Population Mitochondria Different-Phenotype (%),[3],25% and 32%
same,Population Mitotic Cells (%),[3],76% and 54%
same,Population Normal (%),[3],95% and 97%
same,Population Pyknosed Nuclei (%),[3],10% and 7%
same,Population Tubulin-Different-Phenotype (%),[3],15% and 9%
same,Total Cell Count,[3],646 and 476
same,Population Apoptotic (%),[4],43% and 58%
same,Population Fragmented Nuclei (%),[4],9% and 10%
same,Population Healthy Nuclei (%),[4],77% and 78%
same,Population Hoechst High Intensity Objects (%),[4],4% and 9%
same,Population Membrane Permeable-Phenotype (%),[4],0%
same,Population Mitochondria Different-Phenotype (%),[4],39% and 49%
same,Population Mitotic Cells (%),[4],56% and 41%
same,Population Normal (%),[4],95% and 90%
same,Population Pyknosed Nuclei (%),[4],12% and 11%
same,Population Tubulin-Different-Phenotype (%),[4],25% and 19%
same,Total Cell Count,[4],505 and 303
same,Population Apoptotic (%),[5],19% and 30%
same,Population Fragmented Nuclei (%),[5],13%
same,Population Healthy Nuclei (%),[5],80% and 81%
same,Population Hoechst High Intensity Objects (%),[5],3% and 2%
same,Population Membrane Permeable-Phenotype (%),[5],0% and 2%
same,Population Mitochondria Different-Phenotype (%),[5],15% and 16%
same,Population Mitotic Cells (%),[5],80% and 70%
same,Population Normal (%),[5],96% and 97%
same,Population Pyknosed Nuclei (%),[5],5%
same,Population Tubulin-Different-Phenotype (%),[5],12% and 6%
same,Total Cell Count,[5],984 and 606
same,Population Apoptotic (%),[6],44% and 35%
same,Population Fragmented Nuclei (%),[6],15% and 19%
same,Population Healthy Nuclei (%),[6],77% and 72%
same,Population Hoechst High Intensity Objects (%),[6],1% and 2%
same,Population Membrane Permeable-Phenotype (%),[6],0%
same,Population Mitochondria Different-Phenotype (%),[6],26% and 28%
same,Population Mitotic Cells (%),[6],55% and 64%
same,Population Normal (%),[6],98% and 97%
same,Population Pyknosed Nuclei (%),[6],7%
same,Population Tubulin-Different-Phenotype (%),[6],18% and 16%
same,Total Cell Count,[6],735 and 462
Cc1c(C(=O)NCCCN(C)C)sc2ncnc(Nc3ccc(F)cc3OC(C)CF)c12 (configuration not stated),Population Apoptotic (%),[1],8.15% and 7.44%
same,Population Fragmented Nuclei (%),[1],1.52% and 6.08%
same,Population Hoechst High Intensity Objects (%),[1],0%
same,Population Membrane Permeable-Phenotype (%),[1],0.79% and 5.56%
same,Population Mitochondria Different-Phenotype (%),[1],38.58% and 38.89%
same,Population Mitotic Cells (%),[1],91.85% and 92.56%
same,Population Normal (%),[1],100%
same,Population Pyknosed Nuclei (%),[1],34.18% and 81.76%
same,Total Cell Count,[1],395 and 148
same,Population Apoptotic (%),[2],12.67% and 12.38%
same,Population Fragmented Nuclei (%),[2],1.93% and 0.83%
same,Population Healthy Nuclei (%),[2],25.6% and 12.4%
same,Population Hoechst High Intensity Objects (%),[2],0%
same,Population Mitotic Cells (%),[2],87.33% and 87.62%
same,Population Normal (%),[2],100%
same,Population Pyknosed Nuclei (%),[2],72.46% and 86.78%
same,Population Tubulin-Different-Phenotype (%),[2],81.13% and 53.33%
same,Total Cell Count,[2],207 and 121
same,Population Apoptotic (%),[3],11.02% and 10.43%
same,Population Fragmented Nuclei (%),[3],2.43% and 2.58%
same,Population Hoechst High Intensity Objects (%),[3],0%
same,Population Membrane Permeable-Phenotype (%),[3],0.68% and 2.78%
same,Population Mitochondria Different-Phenotype (%),[3],18.96% and 11.11%
same,Population Mitotic Cells (%),[3],88.98% and 89.57%
same,Population Normal (%),[3],100%
same,Population Tubulin-Different-Phenotype (%),[3],36.57% and 13.89%
same,Population Apoptotic (%),[4],33.73% and 30.77%
same,Population Fragmented Nuclei (%),[4],1.65% and 0%
same,Population Healthy Nuclei (%),[4],29.75% and 17.27%
same,Population Hoechst High Intensity Objects (%),[4],0%
same,Population Membrane Permeable-Phenotype (%),[4],1.39% and 0%
same,Population Mitochondria Different-Phenotype (%),[4],69.44% and 26.32%
same,Population Mitotic Cells (%),[4],66.27% and 69.23%
same,Population Normal (%),[4],100%
same,Population Pyknosed Nuclei (%),[4],68.6% and 82.73%
same,Population Tubulin-Different-Phenotype (%),[4],80.56% and 73.68%
same,Total Cell Count,[4],242 and 110
same,Population Apoptotic (%),[5],9.92% and 23.86%
same,Population Fragmented Nuclei (%),[5],3.85% and 2.43%
same,Population Healthy Nuclei (%),[5],86.64% and 54.85%
same,Population Hoechst High Intensity Objects (%),[5],0%
same,Population Membrane Permeable-Phenotype (%),[5],6.37% and 1.77%
same,Population Mitochondria Different-Phenotype (%),[5],17.27% and 49.56%
same,Population Mitotic Cells (%),[5],90.08% and 76.14%
same,Population Normal (%),[5],100%
same,Population Apoptotic (%),[6],42.07% and 65.33%
same,Population Fragmented Nuclei (%),[6],1.78% and 1.64%
same,Population Healthy Nuclei (%),[6],46.62% and 36.89%
same,Population Hoechst High Intensity Objects (%),[6],0.35% and 0.81%
same,Population Membrane Permeable-Phenotype (%),[6],1.53% and 0%
same,Population Mitochondria Different-Phenotype (%),[6],90.84% and 55.56%
same,Population Mitotic Cells (%),[6],57.93% and 34.67%
same,Population Normal (%),[6],99.65% and 99.19%
same,Population Pyknosed Nuclei (%),[6],51.6% and 61.48%
same,Population Tubulin-Different-Phenotype (%),[6],30.53% and 82.22%
same,Total Cell Count,[6],282 and 123
